We go through 49 compounds from ChEMBL document CHEMBL1132497, “Synthesis and SAR of adatanserin: novel adamantyl aryl- and heteroarylpiperazines with dual serotonin 5-HT(1A) and 5-HT(2) activity as potential anxiolytic and antidepressant agents” (J Med Chem, 1999).

The target in test [1] is Serotonin 2 (5-HT2) receptor (Rattus norvegicus, UniProt P30994+P08909+P14842). Put plainly: Inhibitory activity against rat cortical 5-hydroxytryptamine 2 receptor. Type of test: protein assay. The gist of the method:
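Cortical membranes from male Sprague–Dawley rats, incubated 15 min at 37 °C in 50 mM Tris pH 7.6 with 1.0 nM [3H]ketanserin and a range of drug concentrations. Nonspecific binding defined with 100 μM methysergide. Run by filtration and counting.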

Test [2] has as its target T1, 5-hydroxytryptamine receptor 1A (Rattus norvegicus, UniProt P19327).
T1 sequence (P19327 whole entry): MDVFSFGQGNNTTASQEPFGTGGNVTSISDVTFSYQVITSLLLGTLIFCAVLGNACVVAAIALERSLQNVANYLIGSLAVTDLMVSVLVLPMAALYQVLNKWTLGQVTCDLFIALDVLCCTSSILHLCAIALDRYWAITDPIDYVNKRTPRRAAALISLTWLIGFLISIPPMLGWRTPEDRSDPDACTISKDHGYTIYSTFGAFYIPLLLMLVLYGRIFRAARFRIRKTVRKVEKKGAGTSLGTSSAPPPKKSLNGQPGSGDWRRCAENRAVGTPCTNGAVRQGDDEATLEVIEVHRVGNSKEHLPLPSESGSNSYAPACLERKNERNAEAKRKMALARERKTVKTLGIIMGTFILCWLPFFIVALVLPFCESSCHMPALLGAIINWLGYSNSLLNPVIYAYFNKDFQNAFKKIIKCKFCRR
In words: Antagonist activity against rat hippocampal tissue 5-hydroxytryptamine 1A receptor. Type of test: functional, tissue-based, Hippocampus.

For test [3], the target named is D(2) dopamine receptor (Rattus norvegicus) (UniProt P61169). In words: Inhibitory activity against Dopamine receptor D2 of rat limbic tissue at 1 uM. Type of test: tissue-based. The settings on record: Limbic system.
For test [4], the target named is D(2) dopamine receptor (Rattus norvegicus, UniProt P61169). In words: Inhibitory activity against rat limbic tissue Dopamine receptor D2. Type of test: tissue-based, Limbic system. The method, boiled down:
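Rat limbic membranes, handled as in the 5-HT2 assay: 15 min at 37 °C, 50 mM Tris pH 7.6, drug concentration range. 30 nM ketanserin in all tubes to block 5-HT2 sites. Nonspecific binding defined with 10 μM sulpiride. Filtration and counting.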

For test [5], the target named is T2, 5-hydroxytryptamine receptor 1A (Rattus norvegicus) (UniProt P19327).
T2 sequence (whole entry): T1 sequence (P19327 whole entry)
In words: Inhibitory activity against 5-hydroxytryptamine 1A receptor of rat hippocampal tissue at 1 uM. In kind it is tissue-based. The settings on record: Hippocampus.

Sequence of D(2) dopamine receptor (Rattus norvegicus) (P61169 whole entry): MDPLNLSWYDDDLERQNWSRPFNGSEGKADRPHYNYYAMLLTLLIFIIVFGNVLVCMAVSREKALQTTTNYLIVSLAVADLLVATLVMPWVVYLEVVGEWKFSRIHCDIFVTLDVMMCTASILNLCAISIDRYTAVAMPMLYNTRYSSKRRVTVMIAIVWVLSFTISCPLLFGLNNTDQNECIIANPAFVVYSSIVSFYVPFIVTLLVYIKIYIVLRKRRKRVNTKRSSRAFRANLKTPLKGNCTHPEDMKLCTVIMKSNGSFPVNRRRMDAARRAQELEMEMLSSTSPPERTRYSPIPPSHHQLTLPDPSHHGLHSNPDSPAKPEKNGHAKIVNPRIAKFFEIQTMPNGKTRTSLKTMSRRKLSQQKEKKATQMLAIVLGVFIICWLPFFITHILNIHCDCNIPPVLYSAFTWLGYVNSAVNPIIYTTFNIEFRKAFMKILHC
Sequence of D(2) dopamine receptor (P61169 whole entry): as above

Regarding `Cl.Cl.O=C(NCCCN1CCN(c2cccc(Cl)c2)CC1)NC12C[C@H]3C[C@@H](C1)C[C@@H](C2)C3`, the values for the Ki in test [1] and in test [2] were 277 nM and 45 nM, respectively. Besides, in test [3], the inhibition is 38%.
Take `C[C@H](CN1CCN(c2ncccn2)CC1)NC(=O)C12C[C@H]3C[C@@H](C1)C[C@@H](C2)C3`: the figures for the Ki in test [1], in test [2] and in test [4] were 961 nM, 1.1 nM and 153 nM, respectively.
`O=C(OCCN1CCN(c2ncccn2)CC1)C12CC3CC(CC1C3)C2` showed an inhibition in test [3] of 47%.
Consider `C[C@@]12C[C@@H]3C[C@@H](CC(CC(=O)OCCCN4CCN(c5cccc(C(F)(F)F)c5)CC4)(C3)C1)C2`, for which, in test [5], the inhibition is 56%.
For `O=C(NCCN1CCN(c2ccc(Cl)cc2)CC1)C12C[C@H]3C[C@@H](C1)C[C@@H](C2)C3`, the affinity in test [2], expressed as Ki, was 96 nM.
Consider `Cl.Cl.O=C(NCCN1CCN(c2cccc(Cl)c2)CC1)C12C[C@H]3C[C@@H](C1)C[C@@H](C2)C3`, for which the values for the Ki in test [1], in test [2] and in test [4] were 16.4 nM, 0.89 nM and 129 nM, respectively.
Take `COc1ccccc1N1CCN(CCCOC(=O)CC23C[C@H]4C[C@@H](C2)C[C@](C)(C4)C3)CC1`: the Ki in test [2] came out at 17 nM. Also, the inhibition in test [3] is 95%.
Consider `C[C@@]12C[C@@H]3C[C@@H](CC(CC(=O)NCCCN4CCN(c5ncccn5)CC4)(C3)C1)C2`, for which the inhibition in test [5] came to 68%; in test [3], 20%.
In test [5], `O=C(OCCCN1CCN(Cc2ccccc2)CC1)C12C[C@H]3C[C@@H](C1)C[C@@H](C2)C3` gave an inhibition of 63%.
As for `COc1ccccc1N1CCN(CCNC(=O)C23C[C@H]4C[C@@H](C2)C[C@@H](C3)C4)CC1.Cl.Cl`, the Ki in test [1] turned out to be 274 nM; in test [2], 1 nM; in test [4], 24 nM.
As for `O=C(NCCN1CCN(c2ncccn2)CC1)NC12C[C@H]3C[C@@H](C1)C[C@@H](C2)C3`, the values for the Ki in test [1] and in test [2] were 71 nM and 77 nM, respectively. The same compound showed an inhibition in test [3] of 72%.
For `COc1ccccc1N1CCN(C[C@@H](C)NC(=O)C23C[C@H]4C[C@@H](C2)C[C@@H](C3)C4)CC1`, the Ki in test [2] was 0.22 nM; in test [4] it was 21.5 nM.
`C[C@@]12C[C@@H]3C[C@@H](CC(CC(=O)OCCN4CCN(c5cccc(C(F)(F)F)c5)CC4)(C3)C1)C2`: the values for the inhibition in test [5] and in test [3] were 35% and 29%, respectively.
Turning to `O=C(NCCCN1CCN(c2cccc(Cl)c2)CC1)C12C[C@H]3C[C@@H](C1)C[C@@H](C2)C3`, the Ki in test [2] was determined as 19 nM. For the same compound, the inhibition in test [3] is 32%.
`O=C(NCCN1CCN(c2cccc(C(F)(F)F)c2)CC1)C12CC3CC(CC1C3)C2`: the inhibition in test [5] is 83%; in test [3], 73%.
`O=C(NCCN1CCN(C(c2ccc(Cl)cc2)c2ccc(Cl)cc2)CC1)NC12C[C@H]3C[C@@H](C1)C[C@@H](C2)C3` gave an inhibition in test [5] of 9%.
As to `O=C(NCCN1CCN(c2cccc(Cl)c2)CC1)NC12C[C@H]3C[C@@H](C1)C[C@@H](C2)C3`, the Ki in test [1] was found to be 89 nM; in test [2], 61 nM. For the same compound, in test [3], the inhibition came to 56%.
As for `O=C(NC12C[C@H]3C[C@@H](C1)C[C@@H](C2)C3)N1CCN(c2cccc(Cl)c2)CC1`, the inhibition in test [5] was 0%.
As for `O=C(N1CCN(c2ncccn2)CC1)C12C[C@H]3C[C@@H](C1)C[C@@H](C2)C3`, in test [5], the inhibition came to 9%.
Turning to `O=C(OCCCN1CCN(c2ncccn2)CC1)C12C[C@H]3C[C@@H](C1)C[C@@H](C2)C3`, the values for the inhibition in test [5] and in test [3] were 72% and 33%, respectively.
In the case of `O=C(OCCN1CCN(C(c2ccc(F)cc2)c2ccc(F)cc2)CC1)C12C[C@H]3C[C@@H](C1)C[C@@H](C2)C3`, in test [5], the inhibition is 4%.
`C[C@@]12C[C@@H]3C[C@@H](CC(CC(=O)NCCN4CCN(c5cccc(Cl)c5)CC4)(C3)C1)C2` had a Ki in test [2] of 38 nM. In test [3], the inhibition amounted to 40%.
Taken in the same sequence, the figures for `C[C@H](CN1CCN(Cc2ccccc2)CC1)NC(=O)C12C[C@H]3C[C@@H](C1)C[C@@H](C2)C3` were 37 nM and 14%.
Turning to `COc1ccccc1N1CCN(CCOC(=O)CC23C[C@H]4C[C@@H](C2)C[C@](C)(C4)C3)CC1`, the results for the inhibition in test [5] and in test [3] were 86% and 97%, respectively.
Take `CC(C)(CN1CCN(Cc2ccccc2)CC1)NC(=O)C12C[C@H]3C[C@@H](C1)C[C@@H](C2)C3`: the inhibition in test [5] amounted to 0%.
`COc1ccccc1N1CCN(CCOC(=O)C23CC4C[C@@H](C[C@H]2C4)C3)CC1` yielded a Ki in test [2] of 4.8 nM. Also, the inhibition in test [3] was 100%.
Take `CC(C)N(CCN1CCN(c2ncccn2)CC1)C(=O)C12C[C@H]3C[C@@H](C1)C[C@@H](C2)C3`: the inhibition in test [5] was found to be 36%.
In test [2], `O=C(NCCN1CCN(Cc2ccccc2)CC1)C12C[C@H]3C[C@@H](C1)C[C@@H](C2)C3` displayed a Ki of 46 nM. The inhibition in test [3] stood at 8%.
Turning to `Cl.Cl.O=C(NCCCN1CCN(c2cccc(Cl)c2)CC1)C12CC3CC(CC1C3)C2`, the values for the inhibitory constant (Ki) in test [1] and in test [2] were 4.3 nM and 10 nM, respectively. Moreover, the inhibition in test [3] was 31%.
In turn, `C[C@@]12C[C@@H]3C[C@@H](CC(CC(=O)OCCCN4CCN(c5cccc(Cl)c5)CC4)(C3)C1)C2` had an inhibition in test [5] of 58%.
In test [2], `CN(CCN1CCN(c2ncccn2)CC1)C(=O)C12C[C@H]3C[C@@H](C1)C[C@@H](C2)C3` showed a Ki of 60 nM.
`O=C(NC12C[C@H]3C[C@@H](C1)C[C@@H](C2)C3)OCCN1CCN(c2cccc(Cl)c2)CC1` displayed a Ki in test [2] of 76 nM. The same compound showed an inhibition in test [3] of 36%.
As to `Cl.Cl.Cl.O=C(CCN1CCN(c2ncccn2)CC1)NC12C[C@H]3C[C@@H](C1)C[C@@H](C2)C3`, the Ki in test [1] amounted to 47 nM; in test [2], 131 nM. Also, in test [3], the inhibition worked out at 14%.
Consider `CC(C)(CN1CCN(c2ncccn2)CC1)NC(=O)C12C[C@H]3C[C@@H](C1)C[C@@H](C2)C3`, for which, in test [2], the Ki is 127 nM.
Turning to `O=C(OCCCN1CCN(c2cccc(Cl)c2)CC1)C12C[C@H]3C[C@@H](C1)C[C@@H](C2)C3`, the inhibition in test [5] amounted to 80%; in test [3], 67%.
In the case of `COc1ccccc1N1CCN(CCOC(=O)NC23C[C@H]4C[C@@H](C2)C[C@@H](C3)C4)CC1`, the Ki in test [2] amounted to 40 nM. In test [3], the inhibition is 95%.
For the compound `Cl.Cl.O=C(NCCCN1CCN(c2ncccn2)CC1)C12CC3CC(CC1C3)C2`, in test [1], the Ki was found to be 286 nM. In test [3], this compound gave an inhibition of 27%.
`C[C@@H](CN1CCN(c2ncccn2)CC1)NC(=O)C12C[C@H]3C[C@@H](C1)C[C@@H](C2)C3`: the inhibition in test [5] came to 21%; in test [3], 1%.
Taken in the same sequence, the figures for `C[C@@]12C[C@@H]3C[C@@H](CC(CC(=O)OCCN4CCN(c5ncccn5)CC4)(C3)C1)C2` were 72% and 39%.
Taken in the same sequence, the figures for `C[C@@]12C[C@@H]3C[C@@H](CC(CC(=O)OCCN4CCN(c5cccc(Cl)c5)CC4)(C3)C1)C2` were 34% and 19%.
For `O=C(OCCCN1CCN(c2cccc(C(F)(F)F)c2)CC1)C12C[C@H]3C[C@@H](C1)C[C@@H](C2)C3`, the values for the inhibition in test [5] and in test [3] were 75% and 54%, respectively.
In the case of `Cl.Cl.O=C(NCCN1CCN(c2ncccn2)CC1)C12CC3CC(CC1C3)C2`, the Ki in test [1] turned out to be 262 nM; in test [2], 2.4 nM. Further, the inhibition in test [3] was 67%.
Taken in the same sequence, the figures for `Cl.Cl.O=C(NCCN1CCN(c2cccc(Cl)c2)CC1)C12CC3CC(CC1C3)C2` were 2.3 nM, 0.7 nM and 94%.
Turning to `C[C@@]12C[C@@H]3C[C@@H](CC(CC(=O)NCCCN4CCN(c5cccc(Cl)c5)CC4)(C3)C1)C2`, the inhibition in test [5] was 81%.
As for `COc1ccccc1N1CCN(CCCOC(=O)C23CC4C[C@@H](C[C@H]2C4)C3)CC1`, the Ki in test [2] came out at 26 nM. For the same compound, the inhibition in test [3] was 100%.
For `Cl.Cl.O=C(NCCCN1CCN(c2ncccn2)CC1)C12C[C@H]3C[C@@H](C1)C[C@@H](C2)C3`, the Ki in test [1] was found to be 21 nM; in test [2], 89 nM. This compound also yielded an inhibition in test [3] of 6%.
In test [5], `O=C(NC12C[C@H]3C[C@@H](C1)C[C@@H](C2)C3)N1CCN(c2ncccn2)CC1` had an inhibition of 3%.
The compound `C[C@@]12C[C@@H]3C[C@@H](CC(CC(=O)NCCN4CCN(c5ncccn5)CC4)(C3)C1)C2` yielded a Ki in test [2] of 30 nM.
Take `O=C(N[C@H](COCc1ccccc1)CN1CCN(Cc2ccccc2)CC1)C12C[C@H]3C[C@@H](C1)C[C@@H](C2)C3`: the values for the Ki in test [2] and in test [4] were 62 nM and 76 nM, respectively.
